The source made the active and inactive calls. No cut-off for these calls is given here. Where a SMILES comes first, the peptide text is derived from it. Bridges are numbered along the chain shown (N, C = ends). [ ]: non-standard residue; d: D form. The star is where a group is joined. Ileψ(thiazoline)Cys = CC[C@H](C)[C@H](N)C1=N[C@H](C(=O)*)CS1; pGlu = O=C1CC[C@@H](C(=O)O)N1; dOrn = NCCC[C@@H](N)C(=O)O; X2 = C(=C\c1ccccc1)/N*; X4 = C(=C/c1ccccc1)/N*
How the values were obtained:
[1] = test system: Mycobacterium tuberculosis; assay: Antimicrobial activity against Mycobacterium tuberculosis H37Rv up to 100 uM after 5 days by resazurin dye based assay; format: functional, organism-based
Procedure, shortened: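 M. tuberculosis H37Rv was grown aerobically at 37 °C in Middlebrook 7H9 with ADS enrichment, 0.5% glycerol and 0.05% tyloxapol, then precultured to log phase (OD600 0.5−1). Cells were seeded at 1 × 10^5 per well on 2-fold dilutions over 100−0.78 μM and held 5 days at 37 °C. Resazurin was added for 16 h at ambient temperature, then cells were formalin-fixed and fluorescence read (ex 540, em 590 nm). Growth is relative to rifampicin (0%) and DMSO (100%).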

Klebsiella pneumoniae = assay: Antimicrobial activity against Klebsiella pneumoniae after 16 to 20 hrs by broth micro dilution method; format: functional, organism-based
Procedure, shortened: (§1)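 Broth microdilution per CLSI in cation-adjusted Mueller-Hinton broth. Inoculum made by direct colony suspension, 5 × 10^5 CFU/mL final, added to serial 2-fold compound dilutions. Plates kept 16–20 h at 37 °C in ambient air. MIC is the lowest concentration with no visible growth. Strains are ATCC CLSI quality-control strains; A. baumannii 09987 is a Bonn clinical isolate.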

Escherichia coli = assay: Antimicrobial activity against Escherichia coli after 16 to 20 hrs by broth micro dilution method; format: functional, organism-based; procedure, shortened: as §1
A2780 = assay: Cytotoxicity against human A2780 cells assessed as reduction in cell viability up to 10 uM after 72 hrs by MTT assay; format: functional, cell-based
Procedure, shortened: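 A2780 ovarian carcinoma cells were grown in RPMI-1640 with 10% FBS, penicillin and streptomycin, about 9000 cells/well, preincubated overnight. Increasing compound concentrations were applied for 72 h, then MTT was added. Absorbance read at 544 nm minus the 690 nm reference.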

Ramos = assay: Cytotoxicity against human Ramos cells assessed as reduction in cell viability up to 10 uM after 24 hrs by MTT assay; format: functional, cell-based
Procedure, shortened: (§2)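 Suspension cells at 5 × 10^5 cells/mL, exposed 24 h to varying compound concentrations; 0.1% v/v DMSO as negative control. MTT added to 1 mg/mL final for 60 min, cells pelleted, formazan extracted in DMSO for 25 min at rt, A570 read with 650 nm reference. Viability relative to DMSO set at 100%; IC50 from fitted curves.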

HL-60 = assay: Cytotoxicity against human HL60 cells assessed as reduction in cell viability up to 10 uM after 24 hrs by MTT assay; format: functional, cell-based; procedure, shortened: as §2
Acinetobacter baumannii = assay: Antimicrobial activity against Acinetobacter baumannii isolate 09987 after 16 to 20 hrs by broth micro dilution method; format: functional, organism-based; procedure, shortened: as §1
Pseudomonas aeruginosa = assay: Antimicrobial activity against Pseudomonas aeruginosa after 16 to 20 hrs by broth micro dilution method; format: functional, organism-based; procedure, shortened: as §1
Klebsiella aerogenes = assay: Antimicrobial activity against Enterobacter aerogenes after 16 to 20 hrs by broth micro dilution method; format: functional, organism-based; procedure, shortened: as §1
Homo sapiens = organism: Homo sapiens; assay: Cytotoxicity against human Jurkat 16 cells assessed as reduction in cell viability up to 10 uM after 24 hrs by MTT assay; format: functional, cell-based; procedure, shortened: as §2
NOMO-1 = assay: Cytotoxicity against human NOMO1 cells assessed as reduction in cell viability up to 10 uM after 24 hrs by MTT assay; format: functional, cell-based; procedure, shortened: as §2
Bacillus subtilis [2] = assay: Induction of RNA damage in Bacillus subtilis isolate 1S34 assessed as increase in helD promoter activity at 30 ug after 14 to 18 hrs by beta-galactosidase reporter gene assay; format: functional, organism-based
Procedure, shortened: (§3)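 B. subtilis 1S34 β-galactosidase promoter reporters were grown in LB with spectinomycin (50 μg/mL) to stationary phase. Cells were set at 3 × 10^7 CFU/mL in LB soft agar (0.7%) containing X-Gal (150 μg/mL). Test compounds were spotted on the plates, with reference antibiotic discs as positive controls. Plates were incubated 14−18 h at 30 °C and read for promoter induction (blue colour).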

Bacillus subtilis [3] = assay: Induction of cell envelope stress in Bacillus subtilis isolate 1S34 assessed as increase in ypuA promoter activity at 30 ug after 14 to 18 hrs by beta-galactosidase reporter gene assay; format: functional, organism-based; procedure, shortened: as §3
Bacillus subtilis [4] = assay: Induction of DNA damage in Bacillus subtilis isolate 1S34 assessed as increase in yorB promoter activity at 30 ug after 14 to 18 hrs by beta-galactosidase reporter gene assay; format: functional, organism-based; procedure, shortened: as §3
Bacillus subtilis [5] = assay: Induction of translation arrest in Bacillus subtilis isolate 1S34 assessed as increase in bmrC promoter activity at 30 ug after 14 to 18 hrs by beta-galactosidase reporter gene assay; format: functional, organism-based
Procedure, shortened: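 The bmrC promoter reporter in B. subtilis 1S34 was embedded at 3 × 10^7 CFU/mL in Belitzky minimal medium soft agar containing X-Gal (150 μg/mL). Test compounds were spotted, with reference antibiotic discs as positive controls. Plates were incubated at 37 °C and read for promoter-driven β-galactosidase induction.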

Bacillus subtilis [6] = assay: Induction of cell envelope stress in Bacillus subtilis isolate 1S34 assessed as increase in liaI promoter activity at 30 ug after 14 to 18 hrs by beta-galactosidase reporter gene assay; format: functional, organism-based; procedure, shortened: as §3
Bacillus subtilis [7] = assay: Induction of cell envelope stress in Bacillus subtilis isolate 1S34 assessed as increase in liaI promoter activity at 10 ug after 14 to 18 hrs by beta-galactosidase reporter gene assay; format: functional, organism-based
Procedure, shortened: (§4)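 Agar-based β-galactosidase promoter-reporter assay. B. subtilis 1S34 grown to stationary phase in LB with spectinomycin 50 μg/mL, then set at 3 × 10^7 CFU/mL in LB soft agar (0.7%) containing X-Gal 150 μg/mL. Test compounds spotted at 20 nmol; reference antibiotics given on paper discs (5–30 μg). Plates read for promoter induction after 14–18 h at 30 °C.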

Bacillus subtilis [8] = assay: Induction of translation arrest in Bacillus subtilis isolate 1S34 assessed as increase in bmrC promoter activity at 10 ug after 14 to 18 hrs by beta-galactosidase reporter gene assay; format: functional, organism-based
Bacillus subtilis [9] = assay: Induction of RNA damage in Bacillus subtilis isolate 1S34 assessed as increase in helD promoter activity at 10 ug after 14 to 18 hrs by beta-galactosidase reporter gene assay; format: functional, organism-based; procedure, shortened: as §4
Bacillus subtilis [10] = assay: Induction of cell envelope stress in Bacillus subtilis isolate 1S34 assessed as increase in ypuA promoter activity at 10 ug after 14 to 18 hrs by beta-galactosidase reporter gene assay; format: functional, organism-based; procedure, shortened: as §4
Bacillus subtilis [11] = assay: Induction of DNA damage in Bacillus subtilis isolate 1S34 assessed as increase in yorB promoter activity at 10 ug after 14 to 18 hrs by beta-galactosidase reporter gene assay; format: functional, organism-based; procedure, shortened: as §4
Bacillus subtilis [12] = assay: Induction of RNA damage in Bacillus subtilis isolate 1S34 assessed as increase in helD promoter activity at 5 ug after 14 to 18 hrs by beta-galactosidase reporter gene assay; format: functional, organism-based; procedure, shortened: as §4
Bacillus subtilis [13] = assay: Induction of DNA damage in Bacillus subtilis isolate 1S34 assessed as increase in yorB promoter activity at 5 ug after 14 to 18 hrs by beta-galactosidase reporter gene assay; format: functional, organism-based; procedure, shortened: as §4
Bacillus subtilis [14] = assay: Induction of translation arrest in Bacillus subtilis isolate 1S34 assessed as increase in bmrC promoter activity at 5 ug after 14 to 18 hrs by beta-galactosidase reporter gene assay; format: functional, organism-based
Bacillus subtilis [15] = assay: Induction of cell envelope stress in Bacillus subtilis isolate 1S34 assessed as increase in ypuA promoter activity at 5 ug after 14 to 18 hrs by beta-galactosidase reporter gene assay; format: functional, organism-based; procedure, shortened: as §4
Bacillus subtilis [16] = assay: Induction of cell envelope stress in Bacillus subtilis isolate 1S34 assessed as increase in liaI promoter activity at 5 ug after 14 to 18 hrs by beta-galactosidase reporter gene assay; format: functional, organism-based; procedure, shortened: as §4

SMILES | Activity [1] | Activity (Klebsiella pneumoniae) | Activity (Escherichia coli) | Activity (A2780) | Activity (Ramos) | Activity (HL-60) | Activity (Acinetobacter baumannii) | Activity (Pseudomonas aeruginosa) | Activity (Klebsiella aerogenes) | Activity (Homo sapiens) | Activity (NOMO-1) | other results
CC(C)[C@H](N)C(=O)N/C=C/c1ccccc1 | inactive | inactive | inactive | inactive | inactive | inactive | inactive | inactive | inactive | inactive | inactive | –
CN[C@H](CC(C)C)C(=O)N[C@H]1C(=O)N[C@@H](CC(N)=O)C(=O)N[C@H]2C(=O)N[C@H]3C(=O)N[C@H](C(=O)N[C@H](C(=O)O)c4cc(O)cc(O)c4-c4cc3ccc4O)[C@H](O)c3ccc(c(Cl)c3)Oc3cc2cc(c3O[C@@H]2O[C@H](CO)[C@@H](O)[C@H](O)[C@H]2O[C@H]2C[C@](C)(N)[C@H](O)[C@H](C)O2)Oc2ccc(cc2Cl)[C@H]1O | – | – | – | – | – | – | – | – | – | – | – | Activity (Bacillus subtilis [2]): Active; Activity (Bacillus subtilis [3]): Active; Activity (Bacillus subtilis [4]): Active; Activity (Bacillus subtilis [5]): Active; Activity (Bacillus subtilis [6]): Active
CO[C@H]1/C=C/O[C@@]2(C)Oc3c(C)c(O)c4c(O)c(c(/C=N/N5CCN(C)CC5)c(O)c4c3C2=O)NC(=O)/C(C)=C\C=C\[C@H](C)[C@H](O)[C@@H](C)[C@@H](O)[C@@H](C)[C@H](OC(C)=O)[C@@H]1C | – | – | – | – | – | – | – | – | – | – | – | Activity (Bacillus subtilis [2]): Active; Activity (Bacillus subtilis [3]): Active; Activity (Bacillus subtilis [4]): Active; Activity (Bacillus subtilis [5]): Active; Activity (Bacillus subtilis [6]): Active
O=C(N[C@H](CO)[C@H](O)c1ccc([N+](=O)[O-])cc1)C(Cl)Cl | – | – | – | – | – | – | – | – | – | – | – | Activity (Bacillus subtilis [7]): Active; Activity (Bacillus subtilis [8]): Active; Activity (Bacillus subtilis [9]): Active; Activity (Bacillus subtilis [10]): Active; Activity (Bacillus subtilis [11]): Active
O=C(O)c1cn(C2CC2)c2cc(N3CCNCC3)c(F)cc2c1=O | – | – | – | – | – | – | – | – | – | – | – | Activity (Bacillus subtilis [12]): Active; Activity (Bacillus subtilis [13]): Active; Activity (Bacillus subtilis [14]): Active; Activity (Bacillus subtilis [15]): Active; Activity (Bacillus subtilis [16]): Active
CC(C)C[C@@H]1NC(=O)[C@@H]2CCCN2C(=O)[C@@H]2CCCN2C(=O)[C@@H](NC(=O)[C@@H]2CCC(=O)N2)CSSC[C@@H](C(=O)N2CCC[C@H]2C(N)=O)NC1=O ([pGlu]CPPLCP-NH2; disulfide 2-6) | inactive | inactive | inactive | inactive | inactive | inactive | inactive | inactive | inactive | inactive | inactive | –
CC[C@H](C)[C@H](NC(=O)[C@@H]1CCC(=O)N1)C(=O)N[C@@H](CC(C)C)C(=O)N[C@H]1CSSC[C@@H](C(=O)N/C=C/c2ccccc2)NC(=O)[C@H](Cc2ccccc2)NC(=O)[C@@H]2CCCN2C(=O)[C@@H]2CCCN2C1=O ([pGlu]ILCPPFC-X2; disulfide 4-8) | inactive | inactive | inactive | inactive | inactive | inactive | inactive | inactive | inactive | inactive | inactive | –
CC[C@H](C)[C@H](NC(=O)[C@@H]1CCC(=O)N1)C(=O)N[C@@H](CC(C)C)C(=O)N[C@H]1CSSC[C@@H](C(=O)N/C=C\c2ccccc2)NC(=O)[C@H](Cc2ccccc2)NC(=O)[C@@H]2CCCN2C(=O)[C@@H]2CCCN2C1=O ([pGlu]ILCPPFC-X4; disulfide 4-8) | – | – | – | inactive | inactive | inactive | – | – | – | inactive | inactive | –
CC[C@H](C)[C@H](N)C1=N[C@H](C(=O)N[C@@H](CC(C)C)C(=O)N[C@H](CCC(=O)O)C(=O)N[C@H](C(=O)N[C@H]2CCCCNC(=O)[C@H](CC(N)=O)NC(=O)[C@@H](CC(=O)O)NC(=O)[C@H](Cc3cnc[nH]3)NC(=O)[C@@H](Cc3ccccc3)NC(=O)[C@H]([C@@H](C)CC)NC(=O)[C@@H](CCCN)NC2=O)[C@@H](C)CC)CS1 ({Ileψ(thiazoline)Cys}-L[dE]IK[dOrn]I[dF]H[dD]N; lactam 4-C) | – | – | – | – | – | – | – | – | – | – | – | Activity (Bacillus subtilis [7]): Active; Activity (Bacillus subtilis [8]): Active; Activity (Bacillus subtilis [9]): Active; Activity (Bacillus subtilis [10]): Active; Activity (Bacillus subtilis [11]): Active
